Data on 58 compounds can be found in PubChem BioAssay AID588777 (Broad Institute, 2011).

Activity calls are given as the source filed them.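 Rule for the calls: active = compound whose fitted half-maximal concentration, rising or falling, is at most ten times its top tested dose; inconclusive = flat fit showing 30 to 70% decrease, or bad fit; inactive = the rest.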

This test addresses Scavenger receptor class B member 1 (Mus musculus) (UniProt Q61009). Briefly: modulators of HDL binding to SR-BI, dose response, orthogonal assay for SR-BI HDL uptake inhibitor project, ldlA[mSR-BI] cells, Alexa488-HDL, powder samples (AID 588777). The settings on record: Alexa488-HDL binding fluorescence, 3 h. The method, boiled down:
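Assay system: ldlA[mSR-BI] cells expressing murine scavenger receptor SR-BI; reagent: Alexa488-labelled HDL at 10 µg/mL; timing: 3 h at 37 °C; measured by: bottom-read Alexa488 fluorescence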

Chain of Scavenger receptor class B member 1 (Mus musculus) (Q61009 whole entry, looked up): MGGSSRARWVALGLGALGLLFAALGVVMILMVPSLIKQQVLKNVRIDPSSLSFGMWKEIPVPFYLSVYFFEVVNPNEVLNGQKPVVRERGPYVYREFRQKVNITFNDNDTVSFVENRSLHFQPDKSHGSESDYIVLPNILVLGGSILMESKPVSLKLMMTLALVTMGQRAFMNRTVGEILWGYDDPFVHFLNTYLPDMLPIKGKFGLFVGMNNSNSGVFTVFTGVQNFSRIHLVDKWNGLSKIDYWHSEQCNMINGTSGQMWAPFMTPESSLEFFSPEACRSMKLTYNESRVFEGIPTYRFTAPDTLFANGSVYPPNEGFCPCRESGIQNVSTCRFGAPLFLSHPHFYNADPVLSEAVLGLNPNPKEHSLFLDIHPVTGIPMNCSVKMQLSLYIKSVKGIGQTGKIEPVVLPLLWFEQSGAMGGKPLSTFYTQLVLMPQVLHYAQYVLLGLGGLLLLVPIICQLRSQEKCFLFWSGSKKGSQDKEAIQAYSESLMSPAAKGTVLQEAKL

For orientation: AC50 means the midpoint of the concentration-response curve, whichever way the signal moves. Turning to `C[C@H]1CN([C@@H](C)CO)C(=O)c2cccc(NC(=O)Nc3ccc(F)cc3)c2O[C@@H]1CN(C)Cc1ccc(Cl)c(Cl)c1`, the AC50 is 0.533 µM.

As to `Cc1ccc(-c2nnc(N3CCC(C)CC3)c3ccccc23)cc1C`, the half-maximal activity concentration (AC50) is 5.54 µM.

Consider `O=C(Nc1cc(Cl)ccc1Cl)c1cc(Br)ccc1NS(=O)(=O)c1ccc(Cl)c([N+](=O)[O-])c1`, for which the AC50 is 4.23 µM.

For `C[C@@H]1CN([C@@H](C)CO)C(=O)c2cc(NC(=O)Cc3cn(C)c4ccccc34)ccc2O[C@@H]1CN(C)S(=O)(=O)c1ccc(F)cc1`, the AC50 was 22.8 µM.

Consider `C[C@H]1CN([C@@H](C)CO)C(=O)c2cc(NC(=O)Nc3ccccc3)ccc2O[C@@H]1CN(C)Cc1ccc(Cl)c(Cl)c1`, for which the “activity change, either direction” value (at 35 µM (top of the series)) is “inactive”.

As for `C[C@H]1CN([C@@H](C)CO)C(=O)c2cccc(NC(=O)Nc3ccccc3)c2O[C@@H]1CN(C)Cc1ccccc1`, the concentration at half-maximal activity (AC50) is 13.8 µM.

`C[C@@H]1CN([C@H](C)CO)C(=O)c2cc(NC(=O)Cc3cn(C)c4ccccc34)ccc2O[C@H]1CN(C)C(=O)Nc1ccc(F)cc1`: the AC50 is 1.93 µM.

For the compound `C[C@H](CO)N1C[C@H](C)[C@H](CN(C)S(=O)(=O)c2ccc(F)cc2)Oc2ccc(NC(=O)CCC(F)(F)F)cc2C1=O`, where the note is “at 35 µM (top of the series)”, the “activity change, either direction” value is “inactive”.

As for `C[C@@H]1CN([C@H](C)CO)C(=O)c2cc(NC(=O)Cc3cn(C)c4ccccc34)ccc2O[C@H]1CN(C)S(C)(=O)=O`, the AC50 is 25 µM.

Consider `Cc1ccc2oc(-c3cccc(NC(=O)c4cc(-n5cnnc5)ccc4Cl)c3)nc2c1`, for which, where the note is “at 68 µM (top of the series)”, the “activity change, either direction” value was “inactive”.

Take `Cc1cc(C(=O)C(C)OC(=O)C2=NNC(=O)CC2)c(C)n1-c1ccc(OC(F)F)cc1` (stereo not drawn): the AC50 was 7.45 µM.

As for `O=C(Nc1ccc(-c2nc3cc(NC(=O)c4ccc(NC(=O)c5cccc6ccccc56)cc4)ccc3[nH]2)cc1)c1ccc(NC(=O)c2cccc3ccccc23)cc1`, the AC50 is < 0.015 µM.

Turning to `COc1ccc(OC)c(CCNC(=O)c2ccc3c(c2)N(Cc2ccc(F)cc2)CCS3)c1`, the AC50 is 6.52 µM.

For the compound `C[C@@H]1CN([C@H](C)CO)C(=O)c2cc(NC(=O)Cc3cn(C)c4ccccc34)ccc2O[C@H]1CN(C)S(=O)(=O)c1ccc(F)cc1`, the AC50 was 2.06 µM.

`COC(=O)c1cn(C(=O)c2cccc3ccccc23)c2ccccc12`: the half-maximal activity concentration (AC50) is 23 µM.

Take `Cc1cc(C)n(CC(=O)NC2CCCc3c2cnn3-c2ccc(C)c(C)c2)n1` (stereo not drawn): the AC50 was 0.0494 µM.

As for `O=C(Nc1cc(Cl)ccc1Cl)c1cc(Cl)ccc1NS(=O)(=O)c1ccc(Cl)c([N+](=O)[O-])c1`, the “activity change, either direction” value (at 35 µM (top of the series)) is “inactive”.

In the case of `CCOC(=O)N1CCC(NC(=O)c2ccc3c(c2)N(Cc2ccc(F)cc2)CCS3)CC1`, the AC50 was 2.4 µM.

For `C[C@@H]1CN([C@H](C)CO)C(=O)c2cc(NC(=O)Cc3cn(C)c4ccccc34)ccc2O[C@H]1CN(C)S(=O)(=O)c1ccccc1`, the half-maximal activity concentration (AC50) is 8.36 µM.

In the case of `Cc1cc(SC(C)C(=O)Nc2ncc(Cl)cc2Cl)nc2ccccc12` (stereo not drawn), the AC50 is 6.84 µM.

In the case of `O=C(Nc1ccc(Cl)cc1C(=O)c1ccc(Cl)cc1)c1cc(Br)ccc1NS(=O)(=O)c1ccc(Cl)cc1`, the AC50 was 21.7 µM.

On to `C[C@@H]1CN([C@H](C)CO)C(=O)c2cc(NC(=O)Cc3cn(C)c4ccccc34)ccc2O[C@@H]1CN(C)S(=O)(=O)c1ccc(F)cc1`, for which the AC50 was 21.5 µM.

On to `O=C(Nc1ccc(-c2nc3ccc(NC(=O)c4ccc(Cl)cc4)cc3[nH]2)cc1)c1ccc(Cl)cc1`, for which the “activity change, either direction” value (at 35 µM (top of the series)) was “inactive”.

`C[C@H]1CN([C@@H](C)CO)C(=O)c2cccc(NS(C)(=O)=O)c2O[C@@H]1CN(C)Cc1ccc(Cl)c(Cl)c1`: the “activity change, either direction” value (at 35 µM (top of the series)) was “inactive”.

For `C[C@H](CO)N1C[C@H](C)[C@H](CN(C)S(=O)(=O)c2ccc(F)cc2)Oc2ccc(NC(=O)Cc3cn(C)c4ccccc34)cc2C1=O`, the concentration at half-maximal activity (AC50) is 30.9 µM.

Regarding `Cc1ccccc1NC(=O)NCC1CCN(c2ccc(S(=O)(=O)N3CCOCC3)cc2)CC1`, the half-maximal activity concentration (AC50) was 3.98 µM.

For the compound `Cc1cc(C)c2c(c1)NC(c1cc3c(cc1Br)OCO3)C1CC=CC21` (stereo not drawn), the concentration at half-maximal activity (AC50) was 8.25 µM.

For `C[C@@H]1CN([C@@H](C)CO)C(=O)c2cc(NC(=O)Cc3cn(C)c4ccccc34)ccc2O[C@H]1CN(C)S(=O)(=O)c1ccc(F)cc1`, the AC50 is 10.2 µM.

In the case of `O=C(Nc1ccc(-c2nc3cc(NC(=O)c4ccccc4Cl)ccc3o2)cc1)c1ccccc1Cl`, the half-maximal activity concentration (AC50) was 0.0819 µM.

Turning to `CC(C)(C)NC(=O)N1CCN(c2ncccc2C(F)(F)F)CC1`, the concentration at half-maximal activity (AC50) was 7.61 µM.

In the case of `C[C@H]1CN([C@@H](C)CO)C(=O)c2cc(NC(=O)Cc3cn(C)c4ccccc34)ccc2O[C@H]1CN(C)S(=O)(=O)c1ccc(F)cc1`, the AC50 was 25.4 µM.

On to `Nc1ccc(C(=O)Nc2ccc(-c3nc4ccc(NC(=O)c5ccc(N)cc5)cc4[nH]3)cc2)cc1`, for which the concentration at half-maximal activity (AC50) is 4.55 µM.

For `C[C@H](CO)N1C[C@H](C)[C@@H](CN(C)S(=O)(=O)c2ccc(F)cc2)Oc2ccc(NC(=O)Cc3cn(C)c4ccccc34)cc2C1=O`, the “activity change, either direction” value (at 11 µM (top of the series)) was “inactive”.

In the case of `CCOc1ccccc1/C=C/c1onc(C)c1S(=O)(=O)N1CCC(C(=O)NC(C)(C)C)CC1`, the AC50 is 11.3 µM.

As for `CC(C)OCCCNC(=O)c1ccc(C2SCC(=O)N2Cc2ccco2)cc1` (stereo not drawn), the half-maximal activity concentration (AC50) was 16.5 µM.

With `CCOC(=O)Nc1cccc(NC(=O)c2cc(OC)cc(OC)c2)c1`, the AC50 was 2.27 µM.

Turning to `CCOc1ccc(NC(=O)CN2CCN(CC(=O)Nc3cc(OC)cc(OC)c3)CC2)cc1`, the AC50 was 0.128 µM.

For `O=C(Nc1ccc(-c2nc3cc(NC(=O)c4ccccc4[N+](=O)[O-])ccc3o2)cc1)c1ccccc1[N+](=O)[O-]`, where the note is “at 35 µM (top of the series)”, the “activity change, either direction” value was “inactive”.

For `CCc1cc2cc3c(cc2nc1SCC(=O)OC(C)C)OCO3`, the half-maximal activity concentration (AC50) was 1.48 µM.

Take `C[C@H]1CN([C@@H](C)CO)C(=O)c2cccc(NC(=O)Nc3ccccc3)c2O[C@@H]1CN(C)S(C)(=O)=O`: the “activity change, either direction” value (at 35 µM (top of the series)) is “inactive”.

As to `CC(OC(=O)c1cccc(NS(C)(=O)=O)c1)C(=O)Nc1ccc(N2CCOCC2)cc1` (stereo not drawn), the AC50 is 4.47 µM.

`C[C@H](CO)N1C[C@H](C)[C@H](CN(C)S(=O)(=O)c2ccc(F)cc2)Oc2ccc(NS(C)(=O)=O)cc2C1=O`: the half-maximal activity concentration (AC50) is 21 µM.

On to `COc1ccc([C@H]2CC(=O)C=C(c3cccc4c3sc3ccccc34)C2)cc1OC`, for which the AC50 is 2.28 µM.

Regarding `C[C@H]1CN([C@@H](C)CO)C(=O)c2cccc(NC(=O)Nc3ccccc3)c2O[C@@H]1CN(C)Cc1ccc(Cl)c(Cl)c1`, the AC50 is 1.79 µM.

On to `CCn1c(COc2c(C)cccc2C)nnc1SCC(=O)N1CCN(c2ccccc2)CC1`, for which the AC50 was 5.89 µM.

Regarding `O=C(Nc1cc(C(F)(F)F)ccc1Cl)c1ccccc1NS(=O)(=O)c1ccc(Cl)cc1`, the “activity change, either direction” value (at 35 µM (top of the series)) is “inactive”.

`O=C(Nc1cccc(NC(=O)c2cc([N+](=O)[O-])ccc2Cl)n1)c1cc([N+](=O)[O-])ccc1Cl`: the half-maximal activity concentration (AC50) is 5.11 µM.

For `CCc1sc(N2C(=O)C3C4CCC(C4=C(C)C)C3C2=O)nc1-c1ccccc1` (stereo not drawn), the half-maximal activity concentration (AC50) was 0.441 µM.

With `O=C(Nc1ccc(-c2nc3ccc(NC(=O)c4ccccc4[N+](=O)[O-])cc3[nH]2)cc1)c1ccccc1[N+](=O)[O-]`, the AC50 was 0.0549 µM.

`C[C@H]1CN([C@@H](C)CO)C(=O)c2cccc(NC(=O)Nc3ccccc3)c2O[C@@H]1CN(C)Cc1ccc(C(F)(F)F)cc1`: the AC50 is 19.4 µM.

Regarding `COc1ccc(-c2nnn(CC(=O)N(C3CCCCC3)C(C)C(=O)NC3CCCC3)n2)cc1OC` (stereo not drawn), the AC50 is 0.422 µM.

For `N#Cc1sc2nc(C3CC3)cc(-c3ccc(Cl)cc3)c2c1N`, the AC50 was 20.1 µM.

For the compound `CC(C)NC(=O)Nc1cccc2c1O[C@H](CN(C)Cc1ccc(Cl)c(Cl)c1)[C@@H](C)CN([C@@H](C)CO)C2=O`, the half-maximal activity concentration (AC50) is 9.96 µM.

As to `CCC(=O)N1CCc2cc(-c3csc(NC(=O)c4ccco4)n3)ccc21`, the “activity change, either direction” value (at 35 µM (top of the series)) was “inactive”.

On to `C[C@@H]1CN([C@H](C)CO)C(=O)c2cc(NC(=O)Cc3cn(C)c4ccccc34)ccc2O[C@H]1CN(C)S(=O)(=O)c1ccc(Cl)cc1`, for which the AC50 was 0.168 µM.

Turning to `O=C(Nc1ccccc1)c1ccccc1NS(=O)(=O)c1ccc(Cl)cc1`, the “activity change, either direction” value (at 35 µM (top of the series)) was “inactive”.

With `COc1cccc(-c2csc(N3CCN(C(=S)Nc4cccc(Cl)c4)CC3)n2)c1`, the AC50 is 12 µM.

As for `O=C(Nc1ccc(-c2nc3ccc(NC(=O)c4ccccc4)cc3[nH]2)cc1)c1ccccc1`, the AC50 is 0.328 µM.
